Data published in ChEMBL document CHEMBL3621107, “Ring fusion strategy for synthesis and lead optimization of sulfur-substituted anthra[1,2-c][1,2,5]thiadiazole-6,11-dione derivatives as promising scaffold of antitumor agents” (Eur J Med Chem, 2015).

Experiments:
Format in all cases: functional
Malme-3M = assay: Cytotoxicity against human MALME-3M cells assessed as cell growth at 10 uM after 48 hrs by SRB assay relative to control; conditions: read-out: Activity
How it was run: (§1)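 First-stage NCI-60 screen by the NCI Developmental Therapeutics Program. Each compound was tested once at a single concentration of 10 μM against the 60-cell-line panel. Growth percentage was reported for each cell line.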

SK-MEL-2 = assay: Cytotoxicity against human SK-MEL-2 cells assessed as cell growth at 10 uM after 48 hrs by SRB assay relative to control; conditions: SK-MEL-2, 48 h, read-out: Activity
How it was run: (§2)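 First-stage NCI DTP one-dose screen against the 60 human tumour cell line panel. Compounds were tested at a single 10 μM level, and results are given as growth percentage.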

SK-MEL-5 = assay: Cytotoxicity against human SK-MEL-5 cells assessed as cell growth at 10 uM after 48 hrs by SRB assay relative to control; conditions: SK-MEL-5, 48 h, read-out: Activity; how it was run: as §2
UACC-62 = assay: Cytotoxicity against human UACC62 cells assessed as cell growth at 10 uM after 48 hrs by SRB assay relative to control; conditions: UACC-62, 48 h, read-out: Activity
How it was run: (§3)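 NCI-60 one-dose screen run by NCI DTP: each cell line exposed to a single 10 µM dose, and percentage growth recorded against untreated growth.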

IGROV-1 = assay: Cytotoxicity against human IGROV1 cells assessed as cell growth at 10 uM after 48 hrs by SRB assay relative to control; conditions: IGROV-1, 48 h, read-out: Activity; how it was run: as §1
OVCAR-3 = assay: Cytotoxicity against human OVCAR3 cells assessed as cell growth at 10 uM after 48 hrs by SRB assay relative to control; conditions: OVCAR-3, 48 h, read-out: Activity; how it was run: as §2
OVCAR-5 = assay: Cytotoxicity against human OVCAR5 cells assessed as cell growth at 10 uM after 48 hrs by SRB assay relative to control; conditions: OVCAR-5, 48 h, read-out: Activity; how it was run: as §2
NCI/ADR-RES = assay: Cytotoxicity against human NCI/ADR-RES cells assessed as cell growth at 10 uM after 48 hrs by SRB assay relative to control; conditions: read-out: Activity; how it was run: as §2
786-0 = assay: Cytotoxicity against human 786-0 cells assessed as cell growth at 10 uM after 48 hrs by SRB assay relative to control; conditions: 786-0, 48 h, read-out: Activity; how it was run: as §1
ACHN = assay: Cytotoxicity against human ACHN cells assessed as cell growth at 10 uM after 48 hrs by SRB assay relative to control; conditions: read-out: Activity; how it was run: as §1
CAKI-1 = assay: Cytotoxicity against human Caki1 cells assessed as cell growth at 10 uM after 48 hrs by SRB assay relative to control; conditions: CAKI-1, 48 h, read-out: Activity; how it was run: as §1
RXF 393 = assay: Cytotoxicity against human RXF393 cells assessed as cell growth at 10 uM after 48 hrs by SRB assay relative to control; conditions: RXF 393, 48 h, read-out: Activity; how it was run: as §2
TK-10 = assay: Cytotoxicity against human TK10 cells assessed as cell growth at 10 uM after 48 hrs by SRB assay relative to control; conditions: TK-10, 48 h, read-out: Activity; how it was run: as §3
MDA-MB-231 = assay: Cytotoxicity against human MDA-MB-231 cells assessed as cell growth at 10 uM after 48 hrs by SRB assay relative to control; conditions: MDA-MB-231, 48 h, read-out: Activity; how it was run: as §2
[1] = Cytotoxicity against human Hs578T cells assessed as cell growth at 10 uM after 48 hrs by SRB assay relative to control; conditions: Hs-578T, read-out: Activity; how it was run: as §1
T47D = assay: Cytotoxicity against human T47D cells assessed as cell growth at 10 uM after 48 hrs by SRB assay relative to control; conditions: read-out: Activity; how it was run: as §3
MDA-MB-468 = assay: Cytotoxicity against human MDA-MB-468 cells assessed as cell growth at 10 uM after 48 hrs by SRB assay relative to control; conditions: MDA-MB-468, 48 h, read-out: Activity; how it was run: as §2
HL-60(TB) = assay: Cytotoxicity against human HL-60(TB) cells assessed as cell growth at 10 uM after 48 hrs by SRB assay relative to control; conditions: HL-60, 48 h, read-out: Activity
How it was run: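 NCI Developmental Therapeutics Program 60-cell-line screen, first stage: a single dose of 10 μM against the panel, reported as percentage growth.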

MOLT-4 = assay: Cytotoxicity against human MOLT4 cells assessed as cell growth at 10 uM after 48 hrs by SRB assay relative to control; conditions: MOLT-4, 48 h, read-out: Activity; how it was run: as §2
[2] = Cytotoxicity against human EKVX cells assessed as cell growth at 10 uM after 48 hrs by SRB assay relative to control; conditions: read-out: Activity; how it was run: as §1
NCI-H460 = assay: Cytotoxicity against human NCI-H460 cells assessed as cell growth at 10 uM after 48 hrs by SRB assay relative to control; conditions: NCI-H460, 48 h, read-out: Activity; how it was run: as §2
COLO 205 = assay: Cytotoxicity against human COLO205 cells assessed as cell growth at 10 uM after 48 hrs by SRB assay relative to control; conditions: COLO 205, 48 h, read-out: Activity; how it was run: as §1
HCT-15 = assay: Cytotoxicity against human HCT15 cells assessed as cell growth at 10 uM after 48 hrs by SRB assay relative to control; conditions: HCT-15, 48 h, read-out: Activity; how it was run: as §1
HT-29 = assay: Cytotoxicity against human HT-29 cells assessed as cell growth at 10 uM after 48 hrs by SRB assay relative to control; conditions: HT-29, 48 h, read-out: Activity; how it was run: as §1
SF-268 = assay: Cytotoxicity against human SF268 cells assessed as cell growth at 10 uM after 48 hrs by SRB assay relative to control; conditions: SF-268, 48 h, read-out: Activity; how it was run: as §2
SF-295 = assay: Cytotoxicity against human SF295 cells assessed as cell growth at 10 uM after 48 hrs by SRB assay relative to control; conditions: SF-295, 48 h, read-out: Activity; how it was run: as §2
SNB-75 = assay: Cytotoxicity against human SNB75 cells assessed as cell growth at 10 uM after 48 hrs by SRB assay relative to control; conditions: SNB-75, 48 h, read-out: Activity; how it was run: as §3
LOX IMVI = assay: Cytotoxicity against human LOXIMVI cells assessed as cell growth at 10 uM after 48 hrs by SRB assay relative to control; conditions: read-out: Activity; how it was run: as §1

## CSc1ccc(Sc2cc3c(c4nsnc24)C(=O)c2ccccc2C3=O)cc1
Malme-3M
  growth at 10 µM: 105%
SK-MEL-2
  growth at 10 µM: 89.3%
SK-MEL-5
  growth at 10 µM: 101%
UACC-62
  growth at 10 µM: 111%
IGROV-1
  growth at 10 µM: 95.7%
OVCAR-3
  growth at 10 µM: 103%
OVCAR-5
  growth at 10 µM: 108%
NCI/ADR-RES
  growth at 10 µM: 91.8%
786-0
  growth at 10 µM: 110%
ACHN
  growth at 10 µM: 104%
CAKI-1
  growth at 10 µM: 99.4%
RXF 393
  growth at 10 µM: 107%
TK-10
  growth at 10 µM: 128%
MDA-MB-231
  growth at 10 µM: 78.8%
[1]
  growth at 10 µM: 96.5%
T47D
  growth at 10 µM: 86.6%
MDA-MB-468
  growth at 10 µM: 82.2%
HL-60(TB)
  growth at 10 µM: 105%
MOLT-4
  growth at 10 µM: 59.9%
[2]
  growth at 10 µM: 114%
NCI-H460
  growth at 10 µM: 106%
COLO 205
  growth at 10 µM: 117%
HCT-15
  growth at 10 µM: 112%
HT-29
  growth at 10 µM: 102%
SF-268
  growth at 10 µM: 89.7%
SF-295
  growth at 10 µM: 98.9%
SNB-75
  growth at 10 µM: 75.1%
LOX IMVI
  growth at 10 µM: 69%

## O=C1c2ccccc2C(=O)c2c1cc(Sc1cc(Cl)ccc1Cl)c1nsnc21
Malme-3M
  growth at 10 µM: 94.3%
SK-MEL-2
  growth at 10 µM: 101%
SK-MEL-5
  growth at 10 µM: 109%
UACC-62
  growth at 10 µM: 94.1%
IGROV-1
  growth at 10 µM: 78.1%
OVCAR-3
  growth at 10 µM: 99.4%
OVCAR-5
  growth at 10 µM: 109%
NCI/ADR-RES
  growth at 10 µM: 83.1%
786-0
  growth at 10 µM: 67.5%
ACHN
  growth at 10 µM: 88.5%
CAKI-1
  growth at 10 µM: 108%
RXF 393
  growth at 10 µM: 91.5%
TK-10
  growth at 10 µM: 112%
MDA-MB-231
  growth at 10 µM: 82.4%
[1]
  growth at 10 µM: 72.5%
T47D
  growth at 10 µM: 63.4%
MDA-MB-468
  growth at 10 µM: 90.7%
HL-60(TB)
  growth at 10 µM: 72.7%
MOLT-4
  growth at 10 µM: 1.27%
[2]
  growth at 10 µM: 109%
NCI-H460
  growth at 10 µM: 101%
COLO 205
  growth at 10 µM: 110%
HCT-15
  growth at 10 µM: 92.8%
HT-29
  growth at 10 µM: 106%
SF-268
  growth at 10 µM: 83%
SF-295
  growth at 10 µM: 78.9%
SNB-75
  growth at 10 µM: 47%
LOX IMVI
  growth at 10 µM: 73%

## Cc1cc(C)cc(Sc2cc3c(c4nsnc24)C(=O)c2ccccc2C3=O)c1
Malme-3M
  growth at 10 µM: 102%
SK-MEL-2
  growth at 10 µM: 108%
SK-MEL-5
  growth at 10 µM: 107%
UACC-62
  growth at 10 µM: 103%
IGROV-1
  growth at 10 µM: 96.7%
OVCAR-3
  growth at 10 µM: 118%
OVCAR-5
  growth at 10 µM: 107%
NCI/ADR-RES
  growth at 10 µM: 97.5%
786-0
  growth at 10 µM: 98.2%
ACHN
  growth at 10 µM: 98%
CAKI-1
  growth at 10 µM: 91%
RXF 393
  growth at 10 µM: 112%
TK-10
  growth at 10 µM: 132%
MDA-MB-231
  growth at 10 µM: 99.2%
[1]
  growth at 10 µM: 105%
T47D
  growth at 10 µM: 81.1%
MDA-MB-468
  growth at 10 µM: 116%
HL-60(TB)
  growth at 10 µM: 73.7%
MOLT-4
  growth at 10 µM: 71.4%
[2]
  growth at 10 µM: 100%
NCI-H460
  growth at 10 µM: 105%
COLO 205
  growth at 10 µM: 106%
HCT-15
  growth at 10 µM: 90.9%
HT-29
  growth at 10 µM: 105%
SF-268
  growth at 10 µM: 108%
SF-295
  growth at 10 µM: 91.1%
SNB-75
  growth at 10 µM: 80.6%
LOX IMVI
  growth at 10 µM: 90.2%

## O=C1c2ccccc2C(=O)c2c1cc(Sc1ccccc1Br)c1nsnc21
Malme-3M
  growth at 10 µM: 35.3%
SK-MEL-2
  growth at 10 µM: 35%
SK-MEL-5
  growth at 10 µM: 46.3%
UACC-62
  growth at 10 µM: 39.6%
IGROV-1
  growth at 10 µM: 27.9%
OVCAR-3
  growth at 10 µM: -65.8%
OVCAR-5
  growth at 10 µM: 121%
NCI/ADR-RES
  growth at 10 µM: -29.9%
786-0
  growth at 10 µM: -6.19%
ACHN
  growth at 10 µM: 25.5%
CAKI-1
  growth at 10 µM: 29.7%
RXF 393
  growth at 10 µM: -8.53%
TK-10
  growth at 10 µM: 76.5%
MDA-MB-231
  growth at 10 µM: 16.9%
[1]
  growth at 10 µM: 54.2%
T47D
  growth at 10 µM: -33%
MDA-MB-468
  growth at 10 µM: -79.9%
HL-60(TB)
  growth at 10 µM: -44%
MOLT-4
  growth at 10 µM: 29.7%
[2]
  growth at 10 µM: 77.7%
NCI-H460
  growth at 10 µM: 58.2%
COLO 205
  growth at 10 µM: 97.4%
HCT-15
  growth at 10 µM: 39.7%
HT-29
  growth at 10 µM: 96.5%
SF-268
  growth at 10 µM: -5.11%
SF-295
  growth at 10 µM: 100%
SNB-75
  growth at 10 µM: 47.2%
LOX IMVI
  growth at 10 µM: -15.3%
